According to ChEMBL document CHEMBL1140698, “Design, synthesis, and anti-inflammatory properties of orally active 4-(phenylamino)-pyrrolo[2,1-f][1,2,4]triazine p38alpha mitogen-activated protein kinase inhibitors” (J Med Chem, 2008):

What was measured:
[1] = AUC (0 to 4 hrs) in rat at 10 mg/kg, po; type: ADME, organism-based; parameters: time < 4 hr, dose 10 mg/kg, route oral; conditions: plasma
How it was run: (§1)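 Rats given a single oral 10 mg/kg dose in 9/0.5/0.5 water/EtOH/Tween 80. Plasma drug level measured at 0.5 h and AUC0-4h calculated, each as the average of 2 rats.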

[2] = Drug level in rat plasma at 10 mg/kg, po after 0.5 hrs; type: ADME, organism-based; parameters: dose 10 mg/kg, route oral; how it was run: as §1
[3] = Half life in mouse at 5 mg/kg, iv or 10 mg/kg, po; type: ADME, organism-based; conditions: in vivo
How it was run: (§2)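 Mice dosed at 5 mg/kg i.v. or 10 mg/kg p.o., 3 mice per group. Values given as average ± SEM.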

[4] = Cmax in mouse at 5 mg/kg, iv or 10 mg/kg, po; type: ADME, organism-based; conditions: in vivo; how it was run: as §2
[5] = Mean residence time in mouse at 5 mg/kg, iv or 10 mg/kg, po; type: ADME, organism-based; conditions: in vivo; how it was run: as §2
Caco-2 = assay: Intrinsic permeability across human Caco-2 cells; type: ADME, cell-based
[6] = Tmax in mouse at 5 mg/kg, iv or 10 mg/kg, po; type: ADME, organism-based; conditions: in vivo; how it was run: as §2
[7] = Volume of distribution at steady state in mouse 5 mg/kg, iv or 10 mg/kg, po; type: ADME, organism-based; conditions: in vivo, read-out: Vdss; how it was run: as §2
[8] = AUC (0 to 8 hrs) in mouse 5 mg/kg, iv or 10 mg/kg, po; type: ADME, organism-based; conditions: plasma; how it was run: as §2
[9] = Bioavailability in mouse at 10 mg/kg, po; type: ADME, organism-based; conditions: in vivo; how it was run: as §2
[10] = Metabolic stability in human liver microsome after 10 mins; type: ADME; conditions: liver microsomes, read-out: Stability
How it was run: (§3)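 Rat or pooled human (10 donors) liver microsomes at about 1 mg/mL protein, 1 mM NADPH, 56 mM potassium phosphate pH 7.4, compound 3 µM final, 37 °C. Quenched with acetonitrile and parent drug quantified by LC/MS/MS. Percent parent remaining at 10 min, n = 1.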

[11] = Clearance in mouse at 5 mg/kg, iv or 10 mg/kg, po; type: ADME, organism-based; conditions: in vivo; how it was run: as §2
[12] = Metabolic stability in rat liver microsome after 10 mins; type: ADME; conditions: liver microsomes, read-out: Stability; how it was run: as §3

Structure (SMILES)	AUC(0-t) at 4 h [1] [µM·h]	concentration at 0.5 h [2] [µM]	half-life [3] [h]	Cmax [4] [µM]	MRT [5] [h]	Papp (Caco-2) [×10⁻⁶ cm/s]	Tmax [6] [h]	Vd [7] [L/kg]	AUC(0-t) [8] [µM·h]	bioavailability [9] [%]	remaining at 10 min [10] [%]	clearance [11] [mL/min/kg]	remaining at 10 min [12] [%]
CONC(=O)c1ccc(C)c(Nc2ncnn3cc(C(=O)NC(C)C)c(C)c23)c1	3.7	3.8											
CCCNC(=O)c1cn2ncnc(Nc3cc(NC(=O)OCC)ccc3C)c2c1C	0.7	0.4											
CCCNC(=O)c1cn2ncnc(Nc3cc(C(=O)NOC)ccc3C)c2c1C	2.1	6.6	2.5	18	1	5.8	0.25	1.6	13	97	83	28	82
CC[C@H](C)NC(=O)c1cn2ncnc(Nc3cc(C(=O)NOC)ccc3C)c2c1C	9.2	4.3									62		96
CONC(=O)c1ccc(C)c(Nc2ncnn3cc(C(=O)N[C@@H](C)c4ccccc4)c(C)c23)c1	2.1	2.1	1.2	3.7	0.8	13.1	0.5	1.5	3.8	34	72	31	90
CONC(=O)c1ccc(C)c(Nc2ncnn3cc(C(=O)NCc4ccccn4)c(C)c23)c1	2.8	3.4											
CCNC(=O)c1cn2ncnc(Nc3cc(C(=O)NOC)ccc3C)c2c1C	0.7	0.8	2.2	3.1	1.4	2	0.25	7.6	3.6	79	69	93	100
